A selection: hits, their analogues and other compounds. The true share with any hit is near 4.3%.
WT yeast gro inh: growth inhibition of WT yeast, mitochondrial fusion screen. inhibition, % at 10 µM. mitochondrial fusion phenotypic screen, WT strain. 190,000 compounds, 2.1% hits. AID 1362; in the data active means inhibition above about 58%; tested in S. cerevisiae
Yeast growth inh: yeast BB579 growth reduction in restrictive medium; inhibition, % at 10 µM; S. cerevisiae BB579 growth, OD615, 48 h; AID 804; 140,000 compounds, 0.51% hits;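 active means inhibition above a set limit, 3 SD over the mean compound inhibition, cut at about 44% in these data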
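System: Saccharomyces cerevisiae DeaD strain BB579, replicative lifespan model yeast. Buffer or medium: restrictive glucose-based CSMM-D medium. Doses: one dose, 10 µM compound with 0.25% DMSO. Timing: 4 h preincubation and 48 h exposure at 30 °C. Detection: turbidity as optical density at 615 nm. Benchmarks: amphotericin B 10 µg/mL, positive.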
RAM network inh: blocks the yeast RAM network; 190,000 compounds, 1.8% hits; S. cerevisiae dse1pr::URA3 reporter, 5-FOA growth OD615, 2 d; analog-sensitive cbk1-as2 kinase mutant strain; inhibition, % at 50 µM;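 active means inhibition above a set limit, 3 SD over mean compound inhibition, cut at about 8.4% in these data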;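 further: 0% = DMSO-only wells with no growth and 100% = 10 µM 1-NA-PP1 full growth; inhibition rescues growth on 5-FOA so higher OD means more RAM inhibition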
Yeast life ext: yeast lifespan extension | S. cerevisiae growth with nicotinamide, OD615; deaD strain in restrictive glucose medium | inhibition of the nicotinamide effect, % at 10 µM | 130,000 compounds, 0.68% hits | AID 775;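 active means inhibition above a set limit, placed 3 SD over the median of all compounds, cut at about 26% in these data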;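 further: 0% = nicotinamide-treated wells and 100% = cells grown without nicotinamide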
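Assay system: engineered S. cerevisiae DeaD replicative-lifespan strain, galactose-grown log-phase cells; Buffer or medium: CSMM-D glucose medium, restrictive; Probe or stimulus: nicotinamide 1.5 mM; Compound: single dose 10 µM compound, 0.25% DMSO; Schedule: 4 h preincubation then 48 h treatment at 30 °C; Technique: OD615 measurement.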
The depositor's hits bear a star; x = no result shown.

SMILES | WT yeast gro inh | Yeast growth inh | RAM network inh | Yeast life ext
O=C(c1cccc(-c2ccc(O)cc2)c1)N1CCN(c2ccc(F)cc2)CC1 | -7 | x | 3 | x
CCC(=O)N1CCN(c2ccc(NC(=O)c3ccc([N+](=O)[O-])o3)cc2Cl)CC1 | 66* | x | -1 | x
COC(=O)c1cccc(NC(=O)c2nn(C(C)C)c(=O)c3ccccc23)c1 | 15 | -29 | 2 | -4
Cc1ccc(N(C)C(=O)c2ccc3c(Cl)c4c(nc3c2)CCC4)cc1C | 83* | -29 | -1 | 15
O=c1c2ccccc2c(/C=N/c2n[nH]c(CCCO)n2)c(O)n1-c1ccccc1Cl | -19 | x | 8.5* | x
Cc1cccc(C)c1OCCNC(=O)c1ccc2ccccc2n1 | 68* | x | 1 | x
CSc1cccc(NC(=O)CCCOc2ccccc2)c1 | 2 | 4 | 0 | -7
CCc1ccc([C@@H]2C[C@H]3CN(Cc4ccccc4OC)C(=O)[C@]34CCCN24)cc1 | 29 | x | 0 | x
COc1cccc(/C=C/C(=O)c2cccc([N+](=O)[O-])c2)c1 | 12 | x | 1 | x
CCN1C(=O)C2(C(C#N)=C(N)Oc3c2c(C)nn3-c2ccccc2)c2ccccc21 (centres undefined) | x | -20 | 2 | -5
CC(/C=N/n1c(-c2ccco2)n[nH]c1=S)=C\c1ccccc1 | 73* | 18 | 3 | -5
CCCn1c(C)cc(C(=O)COC(=O)c2ccc[nH]c2=O)c1C | 14 | 45* | 2 | 25
O=C(CSCC(=O)N1CCN(c2ccccc2)CC1)Nc1nc(-c2ccc(Cl)s2)cs1 | 22 | 17 | -1 | -6
COC(=O)c1cc(NC(=O)CN(c2cccc(OC)c2)S(=O)(=O)c2ccccc2)ccc1Cl | 25 | -13 | 8.9* | 2
CC(NC(=O)CCCN1C(=O)c2ccccc2C1=O)c1ccc2c(c1)CCCC2 (centres undefined) | 8 | -21 | 2 | 5
CCOc1ccc2nc(NCCNC(=O)Nc3ccccc3)c(C#N)cc2c1 | 8 | 31 | 3 | 104*
Cc1ccccc1N/C(SCc1cccc(Br)c1)=C(/C#N)C(N)=O | -19 | -21 | 5 | 10
Cc1nn(C)c(Cl)c1C(N)=O | -8 | x | 1 | x
C/C(=N\NC(=O)c1ccccc1O)c1c(O)cc(C)oc1=O | 16 | -22 | -1 | 62
COc1ccc(-c2nnc3n2N=C(C)CS3)cc1 | 10 | -5 | 2 | -16
N#Cc1c(NC(=O)CCN2C(=O)c3ccccc3C2=O)oc(-c2ccccc2)c1-c1ccccc1 | 1 | -20 | 9.5* | 0
O=C(Nc1nc(=S)ss1)c1c(F)cccc1F | 79* | -49 | 0 | 1
Cc1ccc(C)c(NC(=S)N=Nc2c(O)n(C)c3ccc(S(=O)(=O)N4CCOCC4)cc23)c1 | 28 | -13 | 5 | 5
COC(=O)C1=C(C)NC(C)=C(C(=O)OC)C1c1cn(-c2ccccc2)nc1-c1ccco1 | x | -26 | 3 | 6
COc1ccc(NS(=O)(=O)c2cc(NC(=O)c3nc4nc(C)cc(C)n4n3)ccc2C)cc1 | -15 | x | 2 | x
SMILES | WT yeast gro inh | Yeast growth inh | RAM network inh | Yeast life ext
S=C(NCc1ccccc1)N1CCN(c2cccc(Cl)c2)CC1 | 70* | x | 8.5* | x
C=CCN(CC=C)C(=S)NC(=O)c1ccc(OC)cc1 | 27 | x | -1 | x
CC(C)(C)c1ccc(OCCCNCc2ccccc2)cc1 | 87* | -2 | -1 | 1
Cc1cccc(NC(=O)CC2SC(=O)N(c3ccccc3)C2=O)c1 (centres undefined) | 2 | 50* | 1 | 14
CC(=O)c1cnc2n(c1=O)CCS2 | -8 | x | 3 | x
CCn1c(SCC(=O)Nc2sc3c(c2C#N)CCCC3)nnc1-c1ccncc1 | -2 | -40 | 11* | x
COc1ccc(CCN(C(=O)c2cccc(F)c2)C2CC(=O)N(c3ccc(OC)cc3)C2=O)cc1 (centres undefined) | -16 | -15 | 0 | -8
CCOc1ccc(C(=O)Nc2ccc(NC(=O)c3cccs3)cc2)cc1[N+](=O)[O-] | -10 | -22 | 10* | 1
Cc1ccc(-n2nnc3c(=O)n(CC(=O)N4CCC(C)CC4)cnc32)cc1 | 5 | 43* | -1 | -5
COc1ccc(C2=[N+]([O-])C(C)(C)N(O)C2C)cc1 (centres undefined) | -3 | -12 | 1 | x
Cc1ccccc1OC1C(=O)N(Cc2ccc3c(c2)OCO3)C1c1sccc1C (centres undefined) | 20 | -24 | 10* | -8
CC1(C)CC(=O)C2=C(C1)N=c1s/c(=C/c3ccc(F)c(F)c3)c(=O)n1C2c1ccc(F)cc1 (centres undefined) | 76* | -55 | 4 | -12
COc1ccccc1/C=C(/C(=O)OCC(=O)NCc1ccccc1)c1ccccc1 | 37 | -36 | 10* | 4
CCc1ccc(N(CC)C(=O)c2ccc3c(Cl)c4c(nc3c2)CCC4)cc1 | 91* | -16 | 3 | 15
COc1cc(C2C3=C(CCCC3=O)Nc3[nH]n(-c4ccccc4)c(=O)c32)ccc1OC(C)=O (centres undefined) | -3 | x | -1 | x
CSCCC(=O)Nc1cc(S(=O)(=O)N2CCOCC2)ccc1N1CCN(C)CC1 | 3 | x | 1 | x
CCN(CC)S(=O)(=O)c1cccc(C(=O)Nc2cc(C)cc(C)c2)c1 | 0 | -36 | 8.5* | -1
CCOC(=O)Cn1c(=NC(=O)c2ccc([N+](=O)[O-])s2)sc2ccccc21 | 65* | -39 | 6 | 5
S=c1[nH]nc(-c2ccccn2)n1/N=C/c1cccc2ccccc12 | -10 | -24 | -1 | -4
Cc1nc(SCC(=O)O)c2oc3ccccc3c2n1 | -2 | -17 | 3 | -14
O=C(CN1CCN(Cc2ccccc2)CC1)N/N=C/c1c[nH]c2ccccc12 | 2 | -35 | 2 | -1
CSC(=S)N/N=C/c1ccc(Br)cc1 | 68* | x | 4 | x
Cc1ccc(NC2(c3nnnn3-c3c(C)cccc3C)CCCCC2)cc1 | 82* | 3 | 2 | 0
Cc1cc(C)nc(SCc2cc(=O)c(OC(=O)c3ccc(Cl)c([N+](=O)[O-])c3)co2)n1 | 26 | -21 | 2 | 30*
CCSc1ccccc1C(=O)n1nnc2ccccc21 | 8 | -50 | 0 | 60*
SMILES | WT yeast gro inh | Yeast growth inh | RAM network inh | Yeast life ext
COc1ccc(C(=O)Nc2cccc3cccnc23)cc1OC | 17 | -21 | 2 | -10
Cc1ccccc1-c1cccc([C@@H]2C[C@H]3CN(Cc4cccnc4)C(=O)[C@]34CCCN24)c1 | 26 | x | 1 | x
CCOC(=O)CNC(=S)N(Cc1cccs1)C1CCCCC1 | 15 | -19 | 0 | 2
Cc1cccc(C)c1OCC(O)CNC(C)C (centres undefined) | -4 | -50 | 2 | 1
CC1C/C(=C/c2ccco2)C(=O)/C(=C/c2ccco2)C1 (centres undefined) | 12 | -40 | 2 | -6
COc1ccc(OC)c(Cc2nnc(CCC(=O)NCc3ccc(C)s3)o2)c1 | -6 | x | 2 | x
C[C@]1(C(=O)NCCCNc2ncc(C(F)(F)F)cc2Cl)C=C[C@@H](Cc2ccccc2)N1C(=O)c1ccccc1 | 75* | -32 | 5 | 16
CC(C)C(=O)NC(=S)Nc1ccc(S(=O)(=O)N2CCN(C)CC2)cc1 | -13 | 2 | 0 | -5
COc1ccc(-c2nnc3sc(CCN4C(=O)c5ccccc5C4=O)nn23)cc1 | 3 | -6 | 9.4* | -3
